Columns and labels:
Assay type in all cases: ADME
[1] = target: T1, Solute carrier family 15 member 1 (Rattus norvegicus, UniProt P51574); assay: Drug uptake in Pichia pastoris GS115 expressing rat recombinant PEPT1 at 5 uM after 30s by dual-channel liquid scintillation counting analysis in presence of L-histidine relative to control; details: in vivo, 0.5 min
T1 sequence (P51574 whole entry): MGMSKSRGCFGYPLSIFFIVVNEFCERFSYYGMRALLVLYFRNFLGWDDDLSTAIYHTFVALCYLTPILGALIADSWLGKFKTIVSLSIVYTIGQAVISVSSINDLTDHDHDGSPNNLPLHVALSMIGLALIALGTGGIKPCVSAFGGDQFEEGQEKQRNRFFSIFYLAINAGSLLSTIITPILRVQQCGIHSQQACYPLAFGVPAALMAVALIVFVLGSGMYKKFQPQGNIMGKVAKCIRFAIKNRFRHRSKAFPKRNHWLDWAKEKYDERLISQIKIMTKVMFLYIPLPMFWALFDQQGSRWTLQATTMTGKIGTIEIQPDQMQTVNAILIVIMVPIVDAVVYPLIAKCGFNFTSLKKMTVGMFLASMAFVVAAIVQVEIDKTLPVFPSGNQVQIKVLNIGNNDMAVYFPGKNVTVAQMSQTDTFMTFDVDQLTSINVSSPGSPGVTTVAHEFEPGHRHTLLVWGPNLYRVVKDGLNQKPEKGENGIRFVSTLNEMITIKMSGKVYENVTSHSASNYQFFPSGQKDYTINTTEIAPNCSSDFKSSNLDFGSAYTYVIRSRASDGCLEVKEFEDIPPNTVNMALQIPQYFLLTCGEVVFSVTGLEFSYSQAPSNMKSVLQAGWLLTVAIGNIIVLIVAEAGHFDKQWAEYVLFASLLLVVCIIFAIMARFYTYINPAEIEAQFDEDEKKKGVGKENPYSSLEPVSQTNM
Procedure, shortened: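 [3H]GlySar 5.0 µM final, 30-s uptake at 24°C in 100 mM potassium phosphate pH 6.5, with or without a potential inhibitor at 10 mM. Cells are methanol-induced transformants. Values are vector-subtracted and expressed as percent of buffer control. Mean ± SE (n=3). ANOVA with Dunnett's test.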

[2] = target: T2, PEPT1 (Homo sapiens, UniProt P46059); assay: Drug uptake in Pichia pastoris GS115 expressing human recombinant PEPT1 at 5 uM after 30 mins by dual-channel liquid scintillation counting analysis relative to vector control; details: read-out: FC
T2 sequence (P46059 whole entry): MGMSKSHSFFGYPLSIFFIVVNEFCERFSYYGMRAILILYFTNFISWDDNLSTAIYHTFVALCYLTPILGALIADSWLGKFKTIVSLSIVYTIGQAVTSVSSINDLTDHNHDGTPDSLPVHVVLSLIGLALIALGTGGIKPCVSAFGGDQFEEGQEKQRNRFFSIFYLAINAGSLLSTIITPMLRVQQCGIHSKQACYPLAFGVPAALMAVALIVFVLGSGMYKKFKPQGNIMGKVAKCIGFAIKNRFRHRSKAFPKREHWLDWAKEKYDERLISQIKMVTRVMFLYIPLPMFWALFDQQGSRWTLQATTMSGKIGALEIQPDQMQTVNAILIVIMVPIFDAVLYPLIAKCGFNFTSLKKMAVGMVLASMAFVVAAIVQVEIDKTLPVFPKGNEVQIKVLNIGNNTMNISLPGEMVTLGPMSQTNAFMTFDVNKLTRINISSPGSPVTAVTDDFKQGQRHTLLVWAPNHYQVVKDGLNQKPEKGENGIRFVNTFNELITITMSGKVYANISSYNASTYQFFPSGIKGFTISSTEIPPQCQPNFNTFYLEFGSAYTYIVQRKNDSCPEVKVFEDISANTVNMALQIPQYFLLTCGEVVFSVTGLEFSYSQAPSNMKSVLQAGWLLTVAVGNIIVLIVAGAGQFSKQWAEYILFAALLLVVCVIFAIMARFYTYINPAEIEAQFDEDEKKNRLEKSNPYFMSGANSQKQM
Procedure, shortened: (§1)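 5.0 µM radiolabelled substrate ([3H]GlySar or [14C]oseltamivir) is incubated 30 min at 24°C with induced transformants in 100 mM potassium phosphate pH 6.5. Cell-associated radioactivity is counted by scintillation after standing 24 h and normalised to OD600. Results are compared with pPIC3.5K vector-alone cells. Mean ± SE (n=6).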

[3] = target: T3, PEPT1 (Mus musculus, UniProt Q9JIP7); assay: Drug uptake in Pichia pastoris GS115 expressing mouse recombinant PEPT1 at 5 uM after 30s by dual-channel liquid scintillation counting analysis relative to vector control; details: read-out: FC
T3 sequence (Q9JIP7 whole entry): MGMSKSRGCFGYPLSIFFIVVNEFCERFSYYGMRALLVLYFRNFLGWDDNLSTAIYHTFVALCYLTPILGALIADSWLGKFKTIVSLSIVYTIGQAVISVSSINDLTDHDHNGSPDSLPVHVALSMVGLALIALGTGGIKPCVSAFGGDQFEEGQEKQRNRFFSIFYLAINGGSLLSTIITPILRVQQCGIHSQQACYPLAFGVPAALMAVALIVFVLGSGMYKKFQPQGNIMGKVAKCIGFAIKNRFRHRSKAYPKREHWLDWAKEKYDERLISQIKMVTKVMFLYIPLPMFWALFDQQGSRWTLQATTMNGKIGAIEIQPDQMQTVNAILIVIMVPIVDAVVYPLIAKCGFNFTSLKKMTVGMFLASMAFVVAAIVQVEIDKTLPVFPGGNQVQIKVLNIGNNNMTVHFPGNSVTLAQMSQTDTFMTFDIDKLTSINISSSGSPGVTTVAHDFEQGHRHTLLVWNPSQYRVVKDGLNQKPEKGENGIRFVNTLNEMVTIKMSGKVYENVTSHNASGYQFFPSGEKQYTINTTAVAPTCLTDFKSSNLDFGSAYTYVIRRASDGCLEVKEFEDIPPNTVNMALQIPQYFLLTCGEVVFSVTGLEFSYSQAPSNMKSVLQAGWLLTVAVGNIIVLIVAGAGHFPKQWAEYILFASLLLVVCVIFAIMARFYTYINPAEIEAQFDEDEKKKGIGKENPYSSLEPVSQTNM
Procedure, shortened: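 5.0 µM radiolabelled substrate uptake for 30 s at 24°C in pH 6.5 phosphate buffer by induced transformants. Radioactivity is counted by liquid scintillation and normalised to OD600. Results are compared with pPIC3.5K vector-alone cells. Mean ± SE (n=6).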

[4] = target: T3, PEPT1; assay: Drug uptake in Pichia pastoris GS115 expressing mouse recombinant PEPT1 at 5 uM after 30 mins by dual-channel liquid scintillation counting analysis relative to vector control; details: read-out: FC; procedure, shortened: as §1
[5] = target: T1, Solute carrier family 15 member 1; assay: Activity at rat recombinant PEPT1 expressed in Pichia pastoris GS115 assessed as non-saturable rate constant after 30s by dual-channel liquid scintillation counting analysis
Procedure, shortened: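 [3H]GlySar concentration series 0.005-10 mM, 30-s uptake at 24°C in 100 mM potassium phosphate pH 6.5. Cells come from His+Mut+ GS115 transformants induced 20-24 h in methanol medium. Uptake is normalised to OD600. Data are fitted to Michaelis-Menten plus a first-order nonsaturable term (Kd), weighting unity. Parameters are mean ± SE (n=9).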

Drug uptake [1]: 113% | uptake ratio at 0.5 h, 5 µM [2]: 30 | uptake ratio at 0.5 min, 5 µM [3]: 61 | uptake ratio at 0.5 h, 5 µM [4]: 100 | Kd [5]: 2.21 uL/OD/min
SMILES: [3H]C(C(=O)O)N(C)C(=O)CN (stereo not given)

Reference: ChEMBL document CHEMBL3526053, “Species-dependent uptake of glycylsarcosine but not oseltamivir in Pichia pastoris expressing the rat, mouse, and human intestinal peptide transporter PEPT1” (Drug Metab Dispos, 2012)
